Measurements published in ChEMBL document CHEMBL1142189 (Antimicrob Agents Chemother, 2007).
In brackets after ≈: the same amount, converted by molar mass.

Tests used:
Assay type in all cases: functional, organism-based
[1] = test system: Plasmodium falciparum; assay: Inhibition of Plasmodium falciparum in HRP2 ELISA
In short: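 Fresh P. falciparum clinical isolates from untreated patients with confirmed monoinfection, unfrozen, unwashed, not precultured, no serum added; 1.5% hematocrit in complete RPMI 1640 with 0.5% Albumax and 25 mg/liter gentamicin, tested in duplicate. Twofold serial dilutions, seven concentrations plus drug-free control, on predried plates; 72 h at 37.5°C under 5% CO2/5% O2/90% N2. Plates freeze-thawed twice, HRP2 sandwich ELISA at 450 nm; IC50 by nonlinear regression.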

[2] = test system: Plasmodium falciparum; assay: Inhibition of Plasmodium falciparum AZ10011022 isolate in HRP2 ELISA
In short: (§1)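 Fresh pre-treatment clinical P. falciparum isolates, unfrozen, unwashed and not precultured, in duplicate at 1.5% hematocrit in RPMI 1640 with 0.5% Albumax and 25 mg/liter gentamicin. Plates carried predried twofold dilutions, single or in an 8x8 checkerboard. Incubation was 72 h at 37.5°C in 5% CO2/5% O2/90% N2, then two freeze-thaws. HRP2 sandwich ELISA read at 450 nm; IC50 from nonlinear regression.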

[3] = test system: Plasmodium falciparum; assay: Inhibition of Plasmodium falciparum AZ10011017 isolate in HRP2 ELISA
[4] = test system: Plasmodium falciparum; assay: Inhibition of Plasmodium falciparum AZ10011008 isolate in HRP2 ELISA; in short: as §1
[5] = test system: Plasmodium falciparum; assay: Inhibition of Plasmodium falciparum AZ10011003 isolate in HRP2 ELISA; in short: as §1

SMILES | IC90 [1] | IC99 [1] | IC50 [2] | IC50 [3] | IC50 [4] | IC50 [5] | IC50 [1]
CCN(CC)CCCC(C)Nc1ccnc2cc(Cl)ccc12 (centres undefined) [CHLOROQUINE] | 0.13 µg/mL (≈ 0.405 µM) | 0.172 µg/mL | – | – | – | – | –
C[C@H]1[C@@H](O)O[C@@H]2O[C@@]3(C)CC[C@H]4[C@H](C)CC[C@@H]1[C@@]24OO3 [ARTENIMOL] | 0.00143 µg/mL (≈ 0.00503 µM) | 0.00228 µg/mL | 0.00038 µg/mL (≈ 0.00134 µM) | 0.00027 µg/mL (≈ 0.00095 µM) | 0.00091 µg/mL (≈ 0.0032 µM) | 0.00024 µg/mL (≈ 0.000844 µM) | 0.00053 µg/mL (≈ 0.00186 µM)
C=C[C@H]1CN2CC[C@H]1C[C@H]2[C@H](O)c1ccnc2ccc(OC)cc12 [QUININE] | 0.173 µg/mL (≈ 0.533 µM) | 0.251 µg/mL | 0.116 µg/mL (≈ 0.359 µM) | – | 0.0828 µg/mL (≈ 0.255 µM) | 0.123 µg/mL (≈ 0.38 µM) | 0.0644 µg/mL (≈ 0.198 µM)
OC(c1cc(C(F)(F)F)nc2c(C(F)(F)F)cccc12)C1CCCCN1 (centres undefined) [MEFLOQUINE] | 0.031 µg/mL (≈ 0.0819 µM) | 0.0467 µg/mL | – | – | – | – | –
CC[C@H]1OC(=O)[C@H](C)[C@@H](O[C@H]2C[C@@](C)(OC)[C@@H](O)[C@H](C)O2)[C@H](C)[C@@H](O[C@@H]2O[C@H](C)C[C@H](N(C)C)[C@H]2O)[C@](C)(O)C[C@@H](C)CN(C)[C@H](C)[C@@H](O)[C@]1(C)O [AZITHROMYCIN] | 13.3 µg/mL (≈ 17.8 µM) | 23.9 µg/mL | 2.19 µg/mL (≈ 2.92 µM) | 1.98 µg/mL (≈ 2.64 µM) | 5.34 µg/mL (≈ 7.13 µM) | 2.44 µg/mL (≈ 3.26 µM) | 2.57 µg/mL (≈ 3.43 µM)
